The test system of data set [1] is Plasmodium falciparum. Nature of the data set: Antimalarial activity against Plasmodium falciparum FCB infected in human A-positive type erythrocytes after 72 hrs by SYBR Green I assay.
The nature of data set [2]: Drug uptake in Plasmodium falciparum […] lipid bodies assessed decrease in fluorescence at 500 nM pretreated with 500 nM unlabeled compound. Conditions: 0.5 µM. The format is ADME. The procedure, abridged:
(§1)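 Mid- to late trophozoite cultures were pre-treated for 10 min at 37 °C with 500 nM unlabeled trioxolane or 0.01% MeOH vehicle in warm complete medium. Medium was then replaced with 500 nM fluorescent trioxolane for 10 min. Cells were washed, saponin-released and examined by fluorescence microscopy. Labeled NLB were counted in ~10 random fields (~300 parasites per group) and normalised to parasite number. Results are % decrease versus MeOH, from 3 experiments with t test.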

Data set [3] in a line: Drug uptake in Plasmodium falciparum assessed as accumulation in […] lipid bodies at 500 nM in presence of methanol. The format is ADME. To be noted: 0.5 µM. In a few lines: as §1
Data set [4] can be described thus: Drug uptake in Plasmodium falciparum assessed as accumulation in small spherical structures in digestive vacuole at 500 nM. The format is ADME. Conditions: 0.5 µM. In a few lines: (§2)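 Mixed-stage P. falciparum cultures were exposed to 500 nM fluorescent probe for 10 min in RPMI at 37 °C. They were washed twice with PBS, viewed directly or after 0.2% saponin release, and imaged live by epifluorescence at 100X oil immersion, with phase contrast overlay.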

Data set [5] relates to Plasmodium falciparum. As to the kind of experiment: Induction of peroxidation of Plasmodium falciparum membrane-incorporated BODIPY at trophozoite stage at 250 nM after 2.5 hrs by fluorescence microscopic analysis. The format is functional, organism-based. In a few lines: (§3)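 Cultures at each asexual stage were exposed at 37 °C for 2.5 h to 250 nM compound or 0.01% MeOH vehicle, then to 40 nM BODIPY 581/591 C11 for a further 30 min. Trophozoites were saponin-released; ring and segmenter stages were imaged in erythrocytes. Peroxidation was read as a red-to-yellow/green fluorescence shift by microscopy.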

The test system of data set [6] is Plasmodium falciparum. Nature of the data set: Induction of peroxidation of Plasmodium falciparum membrane-incorporated BODIPY at ring stage at 250 nM after 2.5 hrs by fluorescence microscopic analysis. The format is functional, organism-based. The procedure, abridged:
as §3

The subject of data set [7] is Plasmodium falciparum. Nature of the data set: Induction of peroxidation of Plasmodium falciparum membrane-incorporated BODIPY at 250 nM after 2.5 hrs by fluorescence microscopic analysis. The format is functional, organism-based. The procedure, abridged:
as §3

The subject of data set [8] is Plasmodium falciparum. As to the kind of experiment: Induction of peroxidation of Plasmodium falciparum membrane-incorporated BODIPY at asexual stage at 250 nM after 2.5 hrs by fluorescence microscopic analysis. The format is functional, organism-based. The procedure, abridged:
as §3

For data set [9], the system named is Plasmodium falciparum. Nature of the data set: Drug uptake in Plasmodium falciparum assessed as subcellular localization at 500 nM. The format is ADME, organism-based. To be noted: 0.5 µM. In a few lines: as §2
Data set [10] in a line: Drug uptake in Plasmodium falciparum assessed as cytoplasmic accumulation at 500 nM. The format is ADME, Cytoplasm. Conditions: 0.5 µM. In a few lines: as §2
Data set [11] is described as follows: Drug uptake in Plasmodium falciparum assessed as accumulation in nuclear lipid bodies at 500 nM. The format is ADME. To be noted: 0.5 µM, in the assay text read “neutral lipid bodies” for “nuclear lipid bodies”. In a few lines:
(§4)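 Mixed-stage P. falciparum cultures (strains FCB and 7G8, grown in human A+ or AB+ erythrocytes at 37 °C in supplemented RPMI 1640 under 90% N2/5% O2/5% CO2) were exposed to 500 nM probe for 10 min in RPMI at 37 °C. Cells were washed twice with PBS, viewed directly or after 0.2% saponin release, and imaged by 100X oil-immersion epifluorescence with phase contrast.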

A short description of data set [12]: Drug uptake in Plasmodium falciparum assessed as accumulation in membranous structures at 500 nM. The format is ADME. Conditions: 0.5 µM. The procedure, abridged:
as §4

Data set [13] deals with Plasmodium falciparum. Nature of the data set: Antimalarial activity against Plasmodium falciparum K1 infected in human A-positive type erythrocytes after 72 hrs by SYBR Green I assay. To be noted: K1, 72 h.
Data set [14] can be described thus: Binding affinity to Plasmodium falciparum calcium-transporting ATPase.

Each structure is given as a SMILES string. Activity calls are given as the source filed them. The rule behind the calls is not given here.

On to `CN(C)c1cccc2c(S(=O)(=O)OC34CC5CC(C3)C3(OOC6(CCCCC6)O3)C(C5)C4)cccc12` (mixture of isomers), for which half-maximal inhibition in data set [1] (IC50) required 17.9 nM. For the same compound, the results for the Drug uptake result in data set [2], in data set [3] and in data set [4] were “Not Active”, “Active” and “Active”, respectively.
Compound `CC(C)(C)OC(=O)NCCCNC1CCC2(CC1)OOC1(O2)C2CC3CC(C2)CC1C3` (mixture of isomers) displayed an IC50 in [1] of 12.6 nM. Moreover, the result in [5], in data set [6], in data set [7] and in [8] was Active.
In data set [1], `C[C@@H]1CC[C@H]2[C@@H](C)C(=O)O[C@@H]3O[C@@]4(C)CC[C@@H]1[C@]32OO4` [ARTEMISININ] registered an IC50 of 8 nM.
The compound `CN(C)c1cccc2c(S(=O)(=O)NCCCNC3CCC4(CC3)OOC3(O4)C4CC5CC(C4)CC3C5)cccc12` (mixture of isomers) had an IC50 in data set [1] of 14.6 nM. For the same compound, the Drug uptake entry in data set [9] is recorded as “Not Active”; in [10] it was “Active”.
For the compound `CN(C)c1cccc2c(S(=O)(=O)OC34CC5CC(C3)C3(OCC6(CCCCC6)O3)C(C5)C4)cccc12` (mixture of isomers), the IC50 in data set [1] stood at 25000 nM. For the same compound, the Drug uptake entry in data set [11] and in data set [12] was “Not Active” each time.
In turn, `CC(C)(N)CNC(=O)C[C@H]1CC[C@]2(CC1)OO[C@]1(O2)C2CC3CC(C2)CC1C3` [OZ277] yielded an IC50 in data set [13] of 2.5 nM. Besides, the Ki in data set [14] was 7900 nM.

Source of the values: ChEMBL document CHEMBL1921762, “Investigating the antimalarial action of 1,2,4-trioxolanes with fluorescent chemical probes” (J Med Chem, 2011).
